# The source made the active and inactive calls. The rule behind the calls is not given here.
# Tested on: Splenocyte
# Assay: Antiinflammatory activity in BALB/c mouse splenocytes assessed as inhibition of concanavalin A-induced IL-4 level at 10 uM after 48 hrs by ELISA
# Format: functional, cell-based
# Conditions: not given
# Summary of the method: (§1)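 Splenocytes from BALB/c mice at 5×10^6 cells/well in DMEM, stimulated with Con A 5 µg/mL, with compound at 10, 5 and 2.5 µM. Cell-free supernatants collected at 48 h and stored at -80 °C. IL-2, IL-4, IL-10, IL-17 and IFNγ measured by sandwich ELISA. Dexamethasone control at 10 µM (1.0 µM for IL-2). Mean±S.E.M. from one of two experiments.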
row,SMILES,inhibition
1,C[C@@H]1C[C@H]2[C@@H]3CCC4=CC(=O)C=C[C@]4(C)[C@@]3(F)[C@@H](O)C[C@]2(C)[C@@]1(O)C(=O)CO [DEXAMETHASONE],Active

# Tested on: Splenocyte
# Assay: Immunomodulatory activity in BALB/c mouse splenocytes assessed as inhibition of concanavalin A-induced lymphocyte proliferation by measuring [3H]-thymidine uptake after 48 to 72 hrs by scintillation counting analysis
# Format: functional, cell-based
# Conditions: not given
# Summary of the method: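 BALB/c splenocytes at 1×10^6 cells/well, in triplicate, stimulated with Con A (2 μg/mL) or anti-CD3/CD28 beads (1:1 bead:cell) with compound at 12–0.04 μM. After 48 h, 1 μCi 3H-thymidine added for a further 18 h; scintillation counting. Proliferation as % uptake versus untreated; dexamethasone control. IC50 from three independent experiments.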
row,SMILES,IC50
1,CC(/C=N/Nc1ccc([N+](=O)[O-])cc1)=N\NC(=O)c1ccc(O)cc1,1.51 µM
2,CC(/C=N/Nc1ccc([N+](=O)[O-])cc1)=N\NC(=O)c1ccc([N+](=O)[O-])cc1,0.98 µM
3,CC(/C=N/Nc1ccc([N+](=O)[O-])cc1)=N\NC(=O)c1ccc(C(F)(F)F)cc1,> 12 µM
4,CC(/C=N/Nc1ccc([N+](=O)[O-])cc1)=N\NC(=O)c1ccccc1,> 12 µM
5,CC(/C=N/Nc1ccc([N+](=O)[O-])cc1)=N\NC(=O)c1ccccc1N,4.9 µM
6,CC(/C=N/Nc1ccc([N+](=O)[O-])cc1)=N\NC(=O)c1ccccc1Cl,> 12 µM
7,CC(/C=N/Nc1ccc([N+](=O)[O-])cc1)=N\NC(=O)c1ccccc1F,> 12 µM
8,C[C@@H]1C[C@H]2[C@@H]3CCC4=CC(=O)C=C[C@]4(C)[C@@]3(F)[C@@H](O)C[C@]2(C)[C@@]1(O)C(=O)CO [DEXAMETHASONE],0.001 µM
9,CC(/C=N/N(C)c1ccc([N+](=O)[O-])cc1)=N\NC(=O)c1ccccc1O,3.12 µM
10,CC(/C=N/N(C)c1ccc([N+](=O)[O-])cc1)=N\NC(=O)c1cc([N+](=O)[O-])cc([N+](=O)[O-])c1,1.11 µM
11,CC(/C=N/Nc1ccc([N+](=O)[O-])cc1)=N\NC(=O)c1ccccc1O,1.64 µM
12,CC(/C=N/Nc1ccc([N+](=O)[O-])cc1)=N\NC(=O)c1ccccc1C,6 µM
13,CC(/C=N/Nc1ccc([N+](=O)[O-])cc1)=N\NC(=O)c1ccc2c(c1)OCO2,> 12 µM
14,CC(/C=N/Nc1ccc([N+](=O)[O-])cc1)=N\NC(=O)c1ccccc1Oc1ccccc1,> 12 µM
15,CC(/C=N/Nc1ccc([N+](=O)[O-])cc1)=N\NC(=O)c1ccc(N)cc1,> 12 µM
16,CC(/C=N/Nc1ccc([N+](=O)[O-])cc1)=N\NC(=O)c1ccccc1I,2.98 µM
17,CC(/C=N/Nc1ccc([N+](=O)[O-])cc1)=N\NC(=O)c1ccc(Cl)cc1,4.2 µM
18,CC(/C=N/N(C)c1ccc([N+](=O)[O-])cc1)=N\NC(=O)c1ccc(N)cc1,> 12 µM
19,COc1ccc(C(=O)N/N=C(C)/C=N/Nc2ccc([N+](=O)[O-])cc2)cc1,> 12 µM
20,CC(/C=N/Nc1ccc([N+](=O)[O-])cc1)=N\NC(=O)c1ccc(N(C)C)cc1,> 12 µM
21,COc1cc(C(=O)N/N=C(C)/C=N/Nc2ccc([N+](=O)[O-])cc2)ccc1O,5.1 µM
22,CC(/C=N/Nc1ccc([N+](=O)[O-])cc1)=N\NC(=O)c1cccc(C)c1,> 12 µM
23,CC(/C=N/Nc1ccc([N+](=O)[O-])cc1)=N\NC(=O)c1ccc(C(C)(C)C)cc1,> 12 µM

# Tested on: Splenocyte
# Assay: Antiinflammatory activity in BALB/c mouse splenocytes assessed as inhibition of concanavalin A-induced IL-17A level at 10 uM after 48 hrs by ELISA
# Format: functional, cell-based
# Conditions: not given
# Summary of the method: as §1
row,SMILES,inhibition
1,C[C@@H]1C[C@H]2[C@@H]3CCC4=CC(=O)C=C[C@]4(C)[C@@]3(F)[C@@H](O)C[C@]2(C)[C@@]1(O)C(=O)CO [DEXAMETHASONE],Active

# Tested on: Splenocyte
# Assay: Antiinflammatory activity in BALB/c mouse splenocytes assessed as inhibition of concanavalin A-induced IFN-gamma level at 10 uM after 48 hrs by ELISA
# Format: functional, cell-based
# Conditions: not given
# Summary of the method: as §1
row,SMILES,inhibition
1,C[C@@H]1C[C@H]2[C@@H]3CCC4=CC(=O)C=C[C@]4(C)[C@@]3(F)[C@@H](O)C[C@]2(C)[C@@]1(O)C(=O)CO [DEXAMETHASONE],Active

# Tested on: Splenocyte
# Assay: Antiinflammatory activity in BALB/c mouse splenocytes assessed as inhibition of concanavalin A-induced IL-10 level at 10 uM after 48 hrs by ELISA
# Format: functional, cell-based
# Conditions: not given
# Summary of the method: as §1
row,SMILES,inhibition
1,C[C@@H]1C[C@H]2[C@@H]3CCC4=CC(=O)C=C[C@]4(C)[C@@]3(F)[C@@H](O)C[C@]2(C)[C@@]1(O)C(=O)CO [DEXAMETHASONE],Active

# Tested on: Mus musculus
# Assay: Antiinflammatory activity in carrageenan-induced BALB/c mouse peritonitis model assessed as reduction in number of neutrophils in peritoneal fluid at 80 mg/kg, ip pretreated for 1 hr followed by carrageenan challenge measured after 4 hrs by hematoxylin and eosin staining-based assay relative to control
# Format: functional
# Conditions: not given
# Summary of the method: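 Male BALB/c mice were dosed orally with compound (20 or 80 mg/kg) or vehicle; indomethacin 80 mg/kg was given ip. One hour later, carrageenan (250 µL of 1.0 mg/mL) was injected ip. Peritoneal lavage with 2 mL saline at 4 h. Total leukocytes counted in Neubauer chamber with Trypan blue; neutrophils by blinded 200-cell differential on H&E-stained cytospins.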
row,SMILES,inhibition in vivo at 80 mg/kg
1,COc1ccc2c(c1)c(CC(=O)O)c(C)n2C(=O)c1ccc(Cl)cc1 [INDOMETHACIN],35.9%

# Tested on: Splenocyte
# Assay: Antiinflammatory activity in BALB/c mouse splenocytes assessed as inhibition of concanavalin A-induced IL-2 level at 1 uM after 48 hrs by ELISA
# Format: functional, cell-based
# Conditions: not given
# Summary of the method: as §1
row,SMILES,inhibition
1,C[C@@H]1C[C@H]2[C@@H]3CCC4=CC(=O)C=C[C@]4(C)[C@@]3(F)[C@@H](O)C[C@]2(C)[C@@]1(O)C(=O)CO [DEXAMETHASONE],Active

# Tested on: J774
# Assay: Antiinflammatory activity in BALB/c mouse J774 cells assessed as inhibition of LPS/IFNgamma-induced nitric oxide production at 20 uM after 24 hrs by Griess method relative to control
# Format: functional
# Conditions: J774, 24 h
# Summary of the method: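 J774 macrophages, 2×10^5 cells/well in DMEM + 10% FBS, allowed to settle 2 h at 37°C, 5% CO2; stimulated with LPS (E. coli 0111:B4, 500 ng/mL) plus IFNγ (5 ng/mL) with compound present (primary screen at 20 μM). Nitrite measured by Griess in supernatants at 24 h; % inhibition against stimulated untreated control.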
row,SMILES,inhibition at 20 µM
1,CC(/C=N/Nc1ccc([N+](=O)[O-])cc1)=N\NC(=O)c1ccc(O)cc1,43.8%
2,CC(/C=N/Nc1ccc([N+](=O)[O-])cc1)=N\NC(=O)c1ccc([N+](=O)[O-])cc1,39.1%
3,CC(/C=N/Nc1ccc([N+](=O)[O-])cc1)=N\NC(=O)c1ccc(C(F)(F)F)cc1,18.7%
4,CC(/C=N/Nc1ccc([N+](=O)[O-])cc1)=N\NC(=O)c1ccccc1,31.4%
5,CC(/C=N/Nc1ccc([N+](=O)[O-])cc1)=N\NC(=O)c1ccccc1N,39.3%
6,CC(/C=N/Nc1ccc([N+](=O)[O-])cc1)=N\NC(=O)c1ccccc1Cl,39.4%
7,CC(/C=N/Nc1ccc([N+](=O)[O-])cc1)=N\NC(=O)c1ccccc1F,5.3%
8,C[C@@H]1C[C@H]2[C@@H]3CCC4=CC(=O)C=C[C@]4(C)[C@@]3(F)[C@@H](O)C[C@]2(C)[C@@]1(O)C(=O)CO [DEXAMETHASONE],69.8%
9,CC(/C=N/N(C)c1ccc([N+](=O)[O-])cc1)=N\NC(=O)c1ccccc1O,41%
10,CC(/C=N/N(C)c1ccc([N+](=O)[O-])cc1)=N\NC(=O)c1cc([N+](=O)[O-])cc([N+](=O)[O-])c1,51%
11,CC(/C=N/Nc1ccc([N+](=O)[O-])cc1)=N\NC(=O)c1ccccc1O,59.7%
12,CC(/C=N/Nc1ccc([N+](=O)[O-])cc1)=N\NC(=O)c1ccccc1C,21.9%
13,CC(/C=N/Nc1ccc([N+](=O)[O-])cc1)=N\NC(=O)c1ccc2c(c1)OCO2,23.2%
14,CC(/C=N/Nc1ccc([N+](=O)[O-])cc1)=N\NC(=O)c1ccccc1Oc1ccccc1,5.5%
15,CC(/C=N/Nc1ccc([N+](=O)[O-])cc1)=N\NC(=O)c1ccc(N)cc1,12.8%
16,CC(/C=N/Nc1ccc([N+](=O)[O-])cc1)=N\NC(=O)c1ccccc1I,56.8%
17,CC(/C=N/Nc1ccc([N+](=O)[O-])cc1)=N\NC(=O)c1ccc(Cl)cc1,23%
18,CC(/C=N/N(C)c1ccc([N+](=O)[O-])cc1)=N\NC(=O)c1ccc(N)cc1,3.6%
19,COc1ccc(C(=O)N/N=C(C)/C=N/Nc2ccc([N+](=O)[O-])cc2)cc1,7.5%
20,CC(/C=N/Nc1ccc([N+](=O)[O-])cc1)=N\NC(=O)c1ccc(N(C)C)cc1,25.6%
21,COc1cc(C(=O)N/N=C(C)/C=N/Nc2ccc([N+](=O)[O-])cc2)ccc1O,6.6%
22,CC(/C=N/Nc1ccc([N+](=O)[O-])cc1)=N\NC(=O)c1cccc(C)c1,9.3%
23,CC(/C=N/Nc1ccc([N+](=O)[O-])cc1)=N\NC(=O)c1ccc(C(C)(C)C)cc1,4.8%
24,CC(/C=N/Nc1ccc([N+](=O)[O-])cc1)=N\NC(=O)c1ccccc1Nc1ccccc1,14.1%

# Tested on: not listed separately
# Assay: Cytotoxicity against BALB/c mouse J774 cells assessed as reduction in cell viability after 72 hrs by alamarBlue assay
# Format: cell-based
# Conditions: not given
# Summary of the method: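 J774 murine macrophages, 1×10^4 cells/well in DMEM + 10% FBS, pre-incubated 24 h at 37°C, 5% CO2; compounds 100–0.41 μM in triplicate for 72 h. AlamarBlue added for 4 h, absorbance at 570 and 600 nm; gentian violet positive control. CC50 from three independent experiments.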
row,SMILES,CC50 at 72 h
1,CC(/C=N/Nc1ccc([N+](=O)[O-])cc1)=N\NC(=O)c1ccc(O)cc1,51 µM
2,CC(/C=N/Nc1ccc([N+](=O)[O-])cc1)=N\NC(=O)c1ccc([N+](=O)[O-])cc1,> 100 µM
3,CC(/C=N/Nc1ccc([N+](=O)[O-])cc1)=N\NC(=O)c1ccc(C(F)(F)F)cc1,78.7 µM
4,CC(/C=N/Nc1ccc([N+](=O)[O-])cc1)=N\NC(=O)c1ccccc1,> 100 µM
5,CC(/C=N/Nc1ccc([N+](=O)[O-])cc1)=N\NC(=O)c1ccccc1N,29.8 µM
6,CC(/C=N/Nc1ccc([N+](=O)[O-])cc1)=N\NC(=O)c1ccccc1Cl,> 100 µM
7,CC(/C=N/Nc1ccc([N+](=O)[O-])cc1)=N\NC(=O)c1ccccc1F,> 100 µM
8,C[C@@H]1C[C@H]2[C@@H]3CCC4=CC(=O)C=C[C@]4(C)[C@@]3(F)[C@@H](O)C[C@]2(C)[C@@]1(O)C(=O)CO [DEXAMETHASONE],91.1 µM
9,CC(/C=N/N(C)c1ccc([N+](=O)[O-])cc1)=N\NC(=O)c1ccccc1O,31.5 µM
10,CC(/C=N/N(C)c1ccc([N+](=O)[O-])cc1)=N\NC(=O)c1cc([N+](=O)[O-])cc([N+](=O)[O-])c1,39 µM
11,CC(/C=N/Nc1ccc([N+](=O)[O-])cc1)=N\NC(=O)c1ccccc1O,29.5 µM
12,CC(/C=N/Nc1ccc([N+](=O)[O-])cc1)=N\NC(=O)c1ccccc1C,> 100 µM
13,CC(/C=N/Nc1ccc([N+](=O)[O-])cc1)=N\NC(=O)c1ccc2c(c1)OCO2,> 100 µM
14,CC(/C=N/Nc1ccc([N+](=O)[O-])cc1)=N\NC(=O)c1ccccc1Oc1ccccc1,> 100 µM
15,CC(/C=N/Nc1ccc([N+](=O)[O-])cc1)=N\NC(=O)c1ccc(N)cc1,75 µM
16,CC(/C=N/Nc1ccc([N+](=O)[O-])cc1)=N\NC(=O)c1ccccc1I,40 µM
17,CC(/C=N/Nc1ccc([N+](=O)[O-])cc1)=N\NC(=O)c1ccc(Cl)cc1,63.9 µM
18,CC(/C=N/N(C)c1ccc([N+](=O)[O-])cc1)=N\NC(=O)c1ccc(N)cc1,51.7 µM
19,COc1ccc(C(=O)N/N=C(C)/C=N/Nc2ccc([N+](=O)[O-])cc2)cc1,> 100 µM
20,CN(C)c1ccc(C(=C2C=CC(=[N+](C)C)C=C2)c2ccc(N(C)C)cc2)cc1 [GENTIAN VIOLET],4.1 µM
21,CC(/C=N/Nc1ccc([N+](=O)[O-])cc1)=N\NC(=O)c1ccc(N(C)C)cc1,> 100 µM
22,COc1cc(C(=O)N/N=C(C)/C=N/Nc2ccc([N+](=O)[O-])cc2)ccc1O,> 100 µM
23,CC(/C=N/Nc1ccc([N+](=O)[O-])cc1)=N\NC(=O)c1cccc(C)c1,> 100 µM
24,CC(/C=N/Nc1ccc([N+](=O)[O-])cc1)=N\NC(=O)c1ccc(C(C)(C)C)cc1,> 100 µM
25,CC(/C=N/Nc1ccc([N+](=O)[O-])cc1)=N\NC(=O)c1ccccc1Nc1ccccc1,> 100 µM

# From ChEMBL document CHEMBL4219127, “Structural design, synthesis and substituent effect of hydrazone-N-acylhydrazones reveal potent immunomodulatory agents” (Bioorg Med Chem, 2018)
